According to ChEMBL document CHEMBL1129609, “Synthesis and antiviral activity evaluation of some new aminoadamantane derivatives. 2” (1996):
Values after ≈ are worked out from the molar mass of the structure shown.

Experiments:
[1] = test system: Human immunodeficiency virus 2; assay: Antiviral activity against HIV-2 virus infected CEM cell lines.; type: functional, CCRF-CEM
[2] = test system: CCRF-CEM; assay: Cytotoxicity against CEM cell lines.; type: functional; conditions: Homo sapiens
[3] = test system: Human immunodeficiency virus 1; assay: Antiviral activity against HIV-1 virus infected CEM cell lines.; type: functional, CCRF-CEM
[4] = test system: Human alphaherpesvirus 1; assay: Antiviral activity against HSV-1 virus infected HEF cell lines.; type: functional
In short: (§1)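 Human embryonic fibroblasts, from embryonic lung or embryonic skin-muscle, infected with the virus. Endpoint is the minimum inhibitory concentration that reduces virus-induced cytopathicity by 50%. Values are averages of at least two separate experiments.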

[5] = test system: Human alphaherpesvirus 2; assay: Antiviral activity against HSV-2 virus infected HEF cell lines.; type: functional; in short: as §1
[6] = test system: Human alphaherpesvirus 1; assay: Antiviral activity against TK-HSV-1 virus infected HEF cell lines.; type: functional; in short: as §1
[7] = test system: HEF; assay: Effects on cell morphology of HEF cell lines.; type: functional; conditions: Homo sapiens
In short: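 Human embryonic skin-muscle fibroblasts were examined under the microscope for changes in normal cell morphology. The value is the minimum concentration causing a microscopically detectable alteration, averaged from at least two separate experiments.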

[8] = test system: Vaccinia virus; assay: Antiviral activity against vaccinia virus infected HEF cell lines.; type: functional; conditions: Orthopoxvirus vaccinia; in short: as §1
[9] = test system: Enterovirus C; assay: Antiviral activity against polio 1 virus infected HeLa cell lines.; type: functional
In short: (§2)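 Vero (African green monkey kidney), HeLa (human epithelial) or HEL (human embryonic lung) cell monolayers infected with the virus. Readout is the minimum inhibitory concentration that reduces virus-induced cytopathicity by 50%. Values are averages of at least two separate experiments.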

[10] = test system: Vesicular stomatitis virus; assay: Antiviral activity against vesicular stomatitis virus infected HeLa cell lines.; type: functional; in short: as §2
[11] = test system: Coxsackievirus B4; assay: Antiviral activity against Coxsackie B4 virus infected HeLa cell lines.; type: functional; conditions: Enterovirus B; in short: as §2
[12] = test system: Human betaherpesvirus 5; assay: Antiviral activity against HCMV virus infected HEL cell lines.; type: functional; in short: as §2
[13] = test system: Human alphaherpesvirus 3; assay: Antiviral activity against TK+VZV virus infected HEL cell lines.; type: functional; in short: as §2
[14] = test system: Human alphaherpesvirus 3; assay: Antiviral activity against TK-VZV virus infected HEL cell lines.; type: functional; in short: as §2
[15] = test system: HEL; assay: Inhibition of HEL cell proliferation.; type: functional; conditions: Homo sapiens
In short: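 Human embryonic lung fibroblasts were used for the proliferation assay. The value is the concentration that reduces cell proliferation by 50%, averaged from at least two separate experiments.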

[16] = test system: MDCK; assay: Antiviral activity tested against influenza A,H1N1 virus infected MDCK cell lines.; type: functional; conditions: Canis lupus familiaris
[17] = Antiviral activity against influenza A,H3N2 virus infected MDCK cell lines.; type: functional
[18] = test system: Influenza B virus; assay: Antiviral activity against influenza B virus infected MDCK cell lines.; type: functional
[19] = test system: MDCK; assay: Antiviral activity of compound was tested against morphology virus infec+ted MDCK cell lines.; type: functional; conditions: Canis lupus familiaris
[20] = test system: Semliki Forest virus; assay: Antiviral activity against Semliki forest virus infected Vero cell lines.; type: functional; in short: as §2
[21] = test system: Coxsackievirus B4; assay: Antiviral activity against Coxsackie B4 virus infected vero cell lines.; type: functional; conditions: Enterovirus B; in short: as §2
[22] = test system: Vero; assay: Effects on cell morphology of Vero cell lines.; type: functional; conditions: Chlorocebus sabaeus
In short: (§3)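 HeLa (human epithelial) or Vero (African green monkey kidney) cells were examined under the microscope for changes in normal morphology. The value is the minimum concentration causing a detectable alteration, averaged from at least two separate experiments.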

[23] = test system: Human respirovirus 3; assay: Antiviral activity against parainfluenza 3 virus infected Vero cell lines.; type: functional; in short: as §2
[24] = test system: Mammalian orthoreovirus 1; assay: Antiviral activity against Reo 1 virus infected vero cell lines.; type: functional; in short: as §2
[25] = test system: Sindbis virus; assay: Antiviral activity against sindbis virus infected Vero cell lines.; type: functional; in short: as §2
[26] = Antiviral activity against influenza A,H2N2 virus infected MDCK cell lines.; type: functional
[27] = test system: HeLa; assay: Effects on cell morphology of HeLa cell lines.; type: functional; conditions: Homo sapiens; in short: as §3
[28] = test system: Vesicular stomatitis virus; assay: Antiviral activity against vesicular stomatitis virus infected HEF cell lines.; type: functional; in short: as §1
[29] = test system: MDCK; assay: Antiviral activity of compound was tested against morphology virus infected MDCK cell lines.; type: functional; conditions: Canis lupus familiaris

Row | SMILES | MIC50 [1] [µg/mL] | MIC50 [2] [µg/mL] | MIC50 [3] [µg/mL] | MIC50 [4] [µg/mL] | MIC50 [5] [µg/mL] | MIC50 [6] [µg/mL] | MIC50 [7] [µg/mL] | MIC50 [8] [µg/mL] | MIC50 [9] [µg/mL] | MIC50 [10] [µg/mL] | MIC50 [11] [µg/mL] | MIC50 [12] [µg/mL] | MIC50 [13] [µg/mL] | MIC50 [14] [µg/mL] | MIC50 [15] [µg/mL] | MIC50 [16] [µg/mL] | MIC50 [17] [µg/mL] | MIC50 [18] [µg/mL] | MIC50 [20] [µg/mL] | MIC50 [21] [µg/mL] | further results
1 | CNC1(C23CC4CC(CC(C4)C2)C3)CCCC1 | > 8 | 49 (≈ 210 µM) | > 8 | > 10 | > 10 | > 10 | 40 (≈ 171 µM) | > 10 | > 40 | > 40 | > 40 | > 20 | > 20 | > 20 | > 50 | 59 (≈ 253 µM) | > 60 | > 80 | > 100 | > 100 | MIC50 [19]: > 250 µg/mL; MIC50 [22]: > 400 µg/mL; MIC50 [23]: > 100 µg/mL; MIC50 [24]: > 100 µg/mL; MIC50 [25]: > 100 µg/mL; MIC50 [26]: 9 µg/mL (≈ 38.6 µM); MIC50 [27]: > 100 µg/mL; MIC50 [28]: > 10 µg/mL
2 | C1CNC(C23CC4CC(CC(C4)C2)C3)C1 (stereo unspecified) | > 40 | 56 (≈ 273 µM) | > 40 | > 40 | > 40 | > 40 | 100 (≈ 487 µM) | > 40 | > 100 | > 100 | > 100 | > 50 | > 50 | > 50 | > 50 | 15.8 (≈ 76.9 µM) | 12.4 (≈ 60.4 µM) | 12 (≈ 58.4 µM) | > 200 | > 200 | MIC50 [29]: 250 µg/mL (≈ 1220 µM); MIC50 [22]: 400 µg/mL (≈ 1950 µM); MIC50 [23]: > 200 µg/mL; MIC50 [24]: > 200 µg/mL; MIC50 [25]: > 200 µg/mL; MIC50 [26]: 0.6 µg/mL (≈ 2.92 µM); MIC50 [27]: > 200 µg/mL; MIC50 [28]: > 40 µg/mL
